Values after ≈ are worked out from the molar mass of the structure shown. Active and inactive are the calls of the source. The calls are words filed in the database; no cut-off is given here.
Experiments:
[1] = molecular target: Acetylcholinesterase (Homo sapiens) (UniProt P22303)
[2] = system: Micrococcus luteus; assay: Antimicrobial activity against Micrococcus luteus DMS 348 after 48 hrs by serial dilution method; type: functional
How it was run: (§1)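 Bacteria grown as liquid cultures in nutrient broth at 37 °C. […] Growth was scored after 48 h of incubation.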

[3] = system: Radical scavenging activity; assay: Antioxidant activity assessed as DPPH radical scavenging activity; type: functional
How it was run: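 Compounds were tested in MeOH at 5, 10, 20, 50 and 100 µM with DPPH at 0.1 mM final. Absorbance at 517 nm was read after 30 min. Percent radical inhibition was plotted to give the IC50, the concentration scavenging 50% of DPPH. Trolox was the positive control.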

[4] = system: Artemia salina; assay: Toxicity against Artemia salina after 24 hrs; type: organism-based; conditions: in vivo
How it was run: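 Freshly hatched Artemia salina larvae (10 per test) in 5 mL artificial seawater; compounds dissolved in DMSO, tested at final 100, 10 and 1 ppm, in triplicate. Surviving shrimps counted after 24 h; LD50 with 95% confidence intervals by Finney probit analysis, reported in ppm.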

[5] = system: Escherichia coli; assay: Antimicrobial activity against Escherichia coli DSM 498 after 48 hrs by serial dilution method; type: functional, organism-based
How it was run: as §1

[6] = system: Bacillus spizizenii; assay: Antimicrobial activity against Bacillus subtilis subsp. spizizenii DMS 347 after 48 hrs by serial dilution method; type: functional
How it was run: as §1

[7] = system: Saccharomyces cerevisiae; assay: Antimicrobial activity against Saccharomyces cerevisiae DMS 70449 after 48 hrs by serial dilution method; type: functional

Acetylcholinesterase (Homo sapiens), sequence (P22303 whole entry): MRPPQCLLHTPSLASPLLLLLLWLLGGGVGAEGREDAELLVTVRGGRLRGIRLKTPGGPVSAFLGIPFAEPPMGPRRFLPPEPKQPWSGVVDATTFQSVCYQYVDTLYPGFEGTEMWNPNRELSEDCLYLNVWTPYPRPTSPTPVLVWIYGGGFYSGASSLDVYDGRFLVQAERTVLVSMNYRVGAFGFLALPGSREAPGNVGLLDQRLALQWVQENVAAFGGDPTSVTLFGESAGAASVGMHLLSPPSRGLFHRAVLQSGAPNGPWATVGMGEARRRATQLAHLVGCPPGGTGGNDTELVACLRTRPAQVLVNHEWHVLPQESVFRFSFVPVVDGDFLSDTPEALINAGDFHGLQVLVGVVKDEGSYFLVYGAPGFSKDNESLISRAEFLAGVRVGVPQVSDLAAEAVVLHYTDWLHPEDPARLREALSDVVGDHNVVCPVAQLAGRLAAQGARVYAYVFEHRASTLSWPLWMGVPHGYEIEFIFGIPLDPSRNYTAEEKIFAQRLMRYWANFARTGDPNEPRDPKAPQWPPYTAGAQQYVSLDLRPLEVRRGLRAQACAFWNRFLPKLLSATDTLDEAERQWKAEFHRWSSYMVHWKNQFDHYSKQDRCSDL

Row | Compound | MIC [1] | MIC [2] | IC50 ([3]; read-out: IC50) | LC50 [4] | Activity [5] | MIC ([6]; DMS 347, 48 h) | MIC [7] | MIC ([2]; DMS 348, 48 h) | MIC [6] | MIC ([7]; DMS 70449, 48 h) | IC50 [3]
1 | CC1=CCC[C@H]2[C@](C)(Cc3cc(O)cc(SC(C)C(=O)O)c3O)[C@@H](C)CC[C@]12C (stereo partly specified) | 1 µg | inactive | 34.6 µM | 27.25 ppm | inactive | 10 µg/mL (≈ 23.9 µM) | inactive | – | – | – | –
2 | Cc1c(C)c2c(c(C)c1O)CCC(C)(C(=O)O)O2 (stereo unspecified) [TROLOX] | – | – | 25.8 µM | – | – | – | – | – | – | – | –
3 | CC1=CCC[C@H]2[C@](C)(CC3=CC(O)C(S[C@H]4CC[C@@]5(C)C(=CC[C@H]6[C@@H]7CC[C@H]([C@H](C)CCCC(C)C)[C@@]7(C)CC[C@@H]65)C4)=CC3O)[C@@H](C)CC[C@]12C (stereo partly specified) | – | – | 71.4 µM | Not Active | – | – | – | – | – | – | –
4 | CC1=CCC[C@H]2[C@](C)(Cc3cc(O)cc(Sc4nc5ccccc5s4)c3O)[C@@H](C)CC[C@]12C | 10 µg | – | 29.5 µM | Not Active | inactive | – | – | 0.01 µg/mL (≈ 0.0208 µM) | inactive | 100 µg/mL (≈ 208 µM) | –
5 | CC1=CCC[C@H]2[C@](C)(Cc3cc(O)ccc3O)[C@@H](C)CC[C@]12C [AVAROL] | 10 µg | – | 18 µM | 0.18 ppm | inactive | 25 µg/mL (≈ 79.5 µM) | inactive | 10 µg/mL (≈ 31.8 µM) | – | – | –
6 | NYSTATIN | – | – | – | – | – | – | 100 µg/mL | – | – | – | –
7 | CC1=CCC[C@H]2[C@](C)(Cc3cc(O)cc(Sc4ccccc4CO)c3O)[C@@H](C)CC[C@]12C | 10 µg | inactive | 25.3 µM | > 50 ppm | inactive | – | inactive | – | inactive | – | –
8 | CC1=CCC[C@H]2[C@](C)(Cc3cc(O)c(Sc4nc5ccccc5s4)cc3O)[C@@H](C)CC[C@]12C | > 10 µg | inactive | 31.2 µM | Not Active | inactive | – | inactive | – | inactive | – | –
9 | CC1=CCC[C@H]2[C@](C)(Cc3cc(O)c(SC(C)C(=O)O)cc3O)[C@@H](C)CC[C@]12C (stereo partly specified) | 1 µg | inactive | 35.3 µM | > 50 ppm | inactive | 10 µg/mL (≈ 23.9 µM) | inactive | – | – | – | –
10 | GENTAMICIN | – | 10 µg/mL | – | – | – | – | – | – | 1 µg/mL | – | –
11 | CC1=CCC[C@H]2[C@](C)(CC3=CC(=O)C(S[C@H]4CC[C@@]5(C)C(=CC[C@H]6[C@@H]7CC[C@H]([C@H](C)CCCC(C)C)[C@@]7(C)CC[C@@H]65)C4)=CC3=O)[C@@H](C)CC[C@]12C | > 10 µg | inactive | – | Not Active | inactive | – | inactive | – | inactive | – | Not Active
12 | CC1=CCC[C@H]2[C@](C)(CC3=CC(=O)C=CC3=O)[C@@H](C)CC[C@]12C [AVARONE] | 1 µg | – | 32.1 µM | 0.14 ppm | inactive | 10 µg/mL (≈ 32 µM) | inactive | 1 µg/mL (≈ 3.2 µM) | – | – | –
13 | CC1=CCC[C@H]2[C@](C)(CC3=CC(O)C(S[C@H]4CC[C@@]5(C)C(=CC[C@H]6[C@@H]7CC[C@H]([C@H](C)CCCC(C)C)[C@@]7(C)CC[C@@H]65)C4)=C(S[C@H]4CC[C@@]5(C)C(=CC[C@H]6[C@@H]7CC[C@H]([C@H](C)CCCC(C)C)[C@@]7(C)CC[C@@H]65)C4)C3O)[C@@H](C)CC[C@]12C (stereo partly specified) | > 10 µg | inactive | 41.5 µM | Not Active | inactive | – | inactive | – | inactive | – | –
14 | CC1=CCC[C@H]2[C@](C)(Cc3cc(O)cc(Sc4cccc(C(=O)O)c4)c3O)[C@@H](C)CC[C@]12C | 1 µg | – | 31.8 µM | 14.73 ppm | inactive | 10 µg/mL (≈ 21.4 µM) | inactive | 10 µg/mL (≈ 21.4 µM) | – | – | –

— ChEMBL document CHEMBL1154130, “Synthesis and biological activities of thio-avarol derivatives” (J Nat Prod, 2008)
